Measurements taken from ChEMBL document CHEMBL4364271, “Unveiling the Importance of Amide Protons in CSP:ComD Interactions in Streptococcus pneumoniae” (ACS Med Chem Lett, 2019).
Active and inactive are the calls of the source. No cut-off for these calls is given here. Non-standard residues stand in square brackets, D forms with d. Residues, ends and D or L forms follow the SMILES beside them. NMeR = CN[C@@H](CCCNC(=N)N)C(=O)O; NMeF = CN[C@@H](Cc1ccccc1)C(=O)O; NMeI = CC[C@H](C)[C@H](NC)C(=O)O; NMeD = CN[C@@H](CC(=O)O)C(=O)O; NMeL = CN[C@@H](CC(C)C)C(=O)O; NMeS = CN[C@@H](CO)C(=O)O

Key:
[1] = Agonist activity at ComD1 receptor in Streptococcus pneumoniae D39 harboring pcomX/lacZ reporter gene incubated for 30 mins by ONPG based beta-galactosidase assay
Procedure, shortened: (§1)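 Dose-response in wild-type lacZ reporter strains (comX promoter; D39 for ComD1, TIGR4 for ComD2) producing native CSP. Peptides tested over a range of concentrations. β-gal read-out (Miller units) normalized to native CSP. EC50 reported with 95% confidence interval.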

[2] = system: Streptococcus pneumoniae TIGR4; assay: Agonist activity at ComD2 receptor in Streptococcus pneumoniae TIGR4 harboring pcomX/lacZ reporter gene at 10 uM incubated for 30 mins by ONPG based beta-galactosidase assay relative to native CSP2
Procedure, shortened: (§2)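 Single-dose screen of synthetic peptide at 10 μM in wild-type reporter strains (D39 for ComD1, TIGR4 for ComD2) producing their own CSP and carrying lacZ under the comX promoter. β-gal activity in Miller units normalized to native CSP (CSP1 or CSP2, 100%); DMSO 0%. Triplicates over three separate trials.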

[3] = system: Streptococcus pneumoniae D39; assay: Agonist activity at ComD1 receptor in Streptococcus pneumoniae D39 harboring pcomX/lacZ reporter gene at 10 uM incubated for 30 mins by ONPG based beta-galactosidase assay relative to native CSP1; procedure, shortened: as §2
[4] = Agonist activity at ComD2 receptor in Streptococcus pneumoniae TIGR4 harboring pcomX/lacZ reporter gene incubated for 30 mins by ONPG based beta-galactosidase assay; procedure, shortened: as §1
[5] = Antagonist activity at ComD1 receptor in Streptococcus pneumoniae D39 harboring pcomX/lacZ reporter gene assessed as inhibiton of CSP1-stimulated maximum signal preincubated for 30 mins followed by 50 nM CSP1 addition by ONPG based beta-galactosidase assay
Procedure, shortened: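 Comx-lacZ β-gal reporter inhibition in D39 (ComD1, CSP1 50 nM) or TIGR4 (ComD2, CSP2 250 nM). Peptides tested over a range of concentrations against the stimulating CSP. Miller units normalized to CSP alone. IC50 given with 95% confidence interval.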

[6] = Metabolic stability in aqueous ammonium carbonate solution assessed as trypsin/chymotrypsin (unknown origin)-mediated drug degradation by measuring half life at 0.05 ug/ml incubated in shaking conditions in presence of trypsin/chymotrpsin and measured for 48 hrs by RP-HPLC analysis; assay type: ADME; conditions: human
[7] = Metabolic stability in human plasma at 0.33 mM measured for 3 hrs by RP-HPLC analysis; assay type: ADME, cell-free; conditions: 330 µM
[8] = system: Streptococcus pneumoniae D39; assay: Antagonist activity at ComD1 receptor in Streptococcus pneumoniae D39 harboring pcomX/lacZ reporter gene assessed as inhibiton of CSP1-stimulated maximum signal at 10 uM preincubated for 30 mins followed by 50 nM CSP1 addition by ONPG based beta-galactosidase assay relative to native CSP1
Procedure, shortened: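 Inhibition screen: peptides at 10 μM against CSP1 50 nM (D39, ComD1) or CSP2 250 nM (TIGR4, ComD2), in comX-lacZ reporter strains. β-gal Miller units normalized to CSP alone (100%) and DMSO (0%). Triplicates over three separate trials.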

[9] = Solubility of the compound in ammonium carbonate solution at pH 8; assay type: physicochemical; conditions: buffer

Row | Compound | EC50 [1] | Activity [2] | Activity [3] | EC50 [4] | IC50 [5] | half-life at 0.05 ug/ml [6] | Stability [7] | inhibition [8] | solubility [9]
1 | CC[C@H](C)[C@H](NC(=O)[C@H](Cc1ccccc1)NC(=O)[C@H](CC(=O)O)NC(=O)[C@H](CCCNC(=N)N)NC(=O)[C@H](Cc1ccccc1)NC(=O)[C@H](Cc1ccccc1)NC(=O)[C@H](CCCCN)NC(=O)[C@H](CO)NC(=O)[C@H](CC(C)C)N(C)C(=O)[C@H](CCCNC(=N)N)NC(=O)[C@H](CCSC)NC(=O)[C@@H](N)CCC(=O)O)C(=O)N[C@@H](CC(C)C)C(=O)N[C@@H](CCC(N)=O)C(=O)N[C@@H](CCCNC(=N)N)C(=O)O (H-EMR[NMeL]SKFFRDFILQR-OH) | 280 nM | inactive | > 75% |  |  |  |  |  | 
2 | CC[C@H](C)[C@H](NC(=O)[C@H](Cc1ccccc1)NC(=O)[C@H](CC(=O)O)NC(=O)[C@H](CCCNC(=N)N)NC(=O)[C@H](Cc1ccccc1)N(C)C(=O)[C@H](Cc1ccccc1)NC(=O)[C@H](CCCCN)NC(=O)[C@H](CO)NC(=O)[C@H](CC(C)C)NC(=O)[C@H](CCCNC(=N)N)NC(=O)[C@H](CCSC)NC(=O)[C@@H](N)CCC(=O)O)C(=O)N[C@@H](CC(C)C)C(=O)N[C@@H](CCC(N)=O)C(=O)N[C@@H](CCCNC(=N)N)C(=O)O (H-EMRLSKF[NMeF]RDFILQR-OH) | > 1000 nM | inactive | > 75% |  |  |  |  |  | 
3 | CC[C@H](C)[C@H](NC(=O)[C@H](Cc1ccccc1)NC(=O)[C@H](CC(=O)O)N(C)C(=O)[C@H](CCCNC(=N)N)NC(=O)[C@H](Cc1ccccc1)NC(=O)[C@H](Cc1ccccc1)NC(=O)[C@H](CCCCN)NC(=O)[C@H](CO)NC(=O)[C@H](CC(C)C)NC(=O)[C@H](CCCNC(=N)N)NC(=O)[C@H](CCSC)NC(=O)[C@@H](N)CCC(=O)O)C(=O)N[C@@H](CC(C)C)C(=O)N[C@@H](CCC(N)=O)C(=O)N[C@@H](CCCNC(=N)N)C(=O)O (H-EMRLSKFFR[NMeD]FILQR-OH) | > 1000 nM | > 75% | inactive | > 1000 nM |  |  |  |  | 
4 | CC[C@H](C)[C@H](NC(=O)[C@H](Cc1ccccc1)NC(=O)[C@H](CC(=O)O)NC(=O)[C@H](CCCNC(=N)N)NC(=O)[C@H](Cc1ccccc1)NC(=O)[C@H](Cc1ccccc1)NC(=O)[C@H](CCCCN)NC(=O)[C@H](CO)N(C)C(=O)[C@H](CC(C)C)NC(=O)[C@H](CCCNC(=N)N)NC(=O)[C@H](CCSC)NC(=O)[C@@H](N)CCC(=O)O)C(=O)N[C@@H](CC(C)C)C(=O)N[C@@H](CCC(N)=O)C(=O)N[C@@H](CCCNC(=N)N)C(=O)O (H-EMRL[NMeS]KFFRDFILQR-OH) | 280 nM | > 75% | > 75% | > 1000 nM |  |  |  |  | 
5 | CC[C@H](C)[C@H](NC(=O)[C@H](Cc1ccccc1)NC(=O)[C@H](CC(=O)O)NC(=O)[C@H](CCCNC(=N)N)NC(=O)[C@H](Cc1ccccc1)NC(=O)[C@H](Cc1ccccc1)NC(=O)[C@H](CCCCN)NC(=O)[C@H](CO)NC(=O)[C@H](CC(C)C)NC(=O)[C@H](CCCNC(=N)N)NC(=O)[C@H](CCSC)NC(=O)[C@H](C)N)C(=O)N[C@@H](CC(C)C)C(=O)N(C)[C@@H](CCC(N)=O)C(=O)N[C@@H](CCCNC(=N)N)C(=O)N[C@@H](CCCCN)C(=O)N[C@@H](CCCCN)C(=O)O |  |  |  |  | 370 nM | 6 h | Stable |  | 
6 | CC[C@H](C)[C@H](NC(=O)[C@H](Cc1ccccc1)NC(=O)[C@H](CC(=O)O)NC(=O)[C@H](CCCNC(=N)N)NC(=O)[C@H](Cc1ccccc1)NC(=O)[C@H](Cc1ccccc1)NC(=O)[C@H](CCCCN)NC(=O)[C@H](CO)NC(=O)[C@H](CC(C)C)NC(=O)[C@H](CCCNC(=N)N)NC(=O)[C@H](CCSC)NC(=O)[C@@H](N)CCC(=O)O)C(=O)N(C)[C@@H](CC(C)C)C(=O)N[C@@H](CCC(N)=O)C(=O)N[C@@H](CCCNC(=N)N)C(=O)O (H-EMRLSKFFRDFI[NMeL]QR-OH) | > 1000 nM | inactive | inactive |  |  |  |  |  | 
7 | CC[C@H](C)[C@H](NC(=O)[C@H](Cc1ccccc1)NC(=O)[C@H](CC(=O)O)NC(=O)[C@H](CCCNC(=N)N)NC(=O)[C@H](Cc1ccccc1)NC(=O)[C@H](Cc1ccccc1)NC(=O)[C@H](CCCCN)NC(=O)[C@H](CO)NC(=O)[C@H](CC(C)C)NC(=O)[C@H](CCCNC(=N)N)NC(=O)[C@H](CCSC)NC(=O)[C@@H](N)CCC(=O)O)C(=O)N[C@@H](CC(C)C)C(=O)N[C@@H](CCC(N)=O)C(=O)N(C)[C@@H](CCCNC(=N)N)C(=O)O (H-EMRLSKFFRDFILQ[NMeR]-OH) | 130 nM | > 75% | > 75% | > 1000 nM |  |  |  |  | 
8 | CC[C@H](C)[C@H](NC(=O)[C@H](Cc1ccccc1)NC(=O)[C@H](CC(=O)O)NC(=O)[C@H](CCCNC(=N)N)NC(=O)[C@H](Cc1ccccc1)NC(=O)[C@H](Cc1ccccc1)NC(=O)[C@H](CCCCN)N(C)C(=O)[C@H](CO)NC(=O)[C@H](CC(C)C)NC(=O)[C@H](CCCNC(=N)N)NC(=O)[C@H](CCSC)NC(=O)[C@H](C)N)C(=O)N[C@@H](CC(C)C)C(=O)N[C@@H](CCC(N)=O)C(=O)N[C@@H](CCCNC(=N)N)C(=O)N[C@@H](CCCCN)C(=O)N[C@@H](CCCCN)C(=O)O |  |  |  |  | 48 nM | 2 h | Unstable |  | 
9 | CC[C@H](C)[C@H](NC(=O)[C@H](CCCNC(=N)N)NC(=O)[C@H](CCSC)NC(=O)[C@@H](N)CCC(=O)O)C(=O)N[C@@H](CO)C(=O)N[C@@H](CCCNC(=N)N)C(=O)N(C)[C@H](C(=O)N[C@H](C(=O)N[C@@H](CC(C)C)C(=O)N[C@@H](CC(=O)O)C(=O)N[C@@H](Cc1ccccc1)C(=O)N[C@@H](CC(C)C)C(=O)N[C@@H](Cc1ccccc1)C(=O)O)[C@@H](C)CC)[C@@H](C)CC (H-EMRISR[NMeI]ILDFLF-OH) |  | > 75% | inactive | > 1000 nM |  |  |  | inactive | Insoluble
10 | CC[C@H](C)[C@H](NC(=O)[C@H](CCCNC(=N)N)NC(=O)[C@H](CO)N(C)C(=O)[C@@H](NC(=O)[C@H](CCCNC(=N)N)NC(=O)[C@H](CCSC)NC(=O)[C@@H](N)CCC(=O)O)[C@@H](C)CC)C(=O)N[C@H](C(=O)N[C@@H](CC(C)C)C(=O)N[C@@H](CC(=O)O)C(=O)N[C@@H](Cc1ccccc1)C(=O)N[C@@H](CC(C)C)C(=O)N[C@@H](Cc1ccccc1)C(=O)O)[C@@H](C)CC (H-EMRI[NMeS]RIILDFLF-OH) |  | > 75% | inactive | 550 nM |  |  |  | inactive | Insoluble
11 | CC[C@H](C)[C@H](NC(=O)[C@H](Cc1ccccc1)NC(=O)[C@H](CC(=O)O)NC(=O)[C@H](CCCNC(=N)N)NC(=O)[C@H](Cc1ccccc1)NC(=O)[C@H](Cc1ccccc1)NC(=O)[C@H](CCCCN)N(C)C(=O)[C@H](CO)NC(=O)[C@H](CC(C)C)NC(=O)[C@H](CCCNC(=N)N)NC(=O)[C@H](CCSC)NC(=O)[C@H](C)N)C(=O)N[C@@H](CC(C)C)C(=O)N(C)[C@@H](CCC(N)=O)C(=O)N[C@@H](CCCNC(=N)N)C(=O)N[C@@H](CCCCN)C(=O)N[C@@H](CCCCN)C(=O)O |  |  |  |  | 360 nM | 6 h | Unstable |  | 
12 | H-EMRLSKFFRDFILQR-OH | 8.1 nM |  |  | > 1000 nM |  | 4 h |  |  | 
